In ChEMBL document CHEMBL5352504, “PINK1-Dependent Mitophagy Inhibits Elevated Ubiquitin Phosphorylation Caused by Mitochondrial Damage” (J Med Chem, 2023):
Calls of active or inactive are those of the source. The rule behind the calls is not given here.

Legend:
HeLa [1] = experiment: Inhibition of ubiquitin phosphorylation in CCCP stimulated human HeLa cells overexpressing Parkin assessed as reduction in CCCP-induced ubiquitin phosphorylation at serine 65 at 50 uM preincubated for 24 hrs followed by CCCP stimulation for 3 hr by Western blot analysis; format: cell-based; conditions: time 27.0 hrs
Outline: (§1)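 Parkin-transfected HeLa cells received 50 μM compound for 24 h. They were then either lysed directly or given 10 μM CCCP for 3 h before lysis. Lysates were immunoblotted for Ser65-phosphorylated ubiquitin, OPA1 cleavage and GAPDH. Untreated transfected and untransfected cells served as references.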

[2] = molecular target: Serine/threonine-protein kinase PINK1, mitochondrial (Mus musculus) (UniProt Q99MQ3); experiment: Activation of mouse PINK1 in mouse astrocytes assessed increase in ubiquitin serine 65 phosphorylation at 50 uM incubated for 24 hrs by ELISA analysis; format: cell-based; conditions: Astrocyte, filed as activator
Sequence of Serine/threonine-protein kinase PINK1, mitochondrial (Mus musculus) (Q99MQ3 whole entry): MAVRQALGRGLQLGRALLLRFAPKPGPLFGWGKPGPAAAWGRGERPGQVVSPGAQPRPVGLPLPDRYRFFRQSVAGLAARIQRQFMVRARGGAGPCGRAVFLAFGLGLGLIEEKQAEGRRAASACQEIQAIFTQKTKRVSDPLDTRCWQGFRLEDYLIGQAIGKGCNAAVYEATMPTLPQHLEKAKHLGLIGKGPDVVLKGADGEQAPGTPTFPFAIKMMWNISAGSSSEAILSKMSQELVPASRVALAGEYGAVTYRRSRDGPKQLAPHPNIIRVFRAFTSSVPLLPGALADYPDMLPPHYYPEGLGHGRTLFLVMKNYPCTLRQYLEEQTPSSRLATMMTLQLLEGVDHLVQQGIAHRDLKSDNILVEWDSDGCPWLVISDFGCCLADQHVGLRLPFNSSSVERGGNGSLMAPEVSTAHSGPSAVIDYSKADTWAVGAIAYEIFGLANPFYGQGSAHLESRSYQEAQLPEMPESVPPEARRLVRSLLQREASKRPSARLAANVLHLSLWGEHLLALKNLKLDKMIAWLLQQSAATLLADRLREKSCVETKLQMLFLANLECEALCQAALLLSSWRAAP
Outline: (§2)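 Primary cortical astrocytes came from postnatal day 3 C57BL/6J pups and were used at 70–90% confluence (7–10 days in vitro). Lysates (HEPES/NP-40 lysis, pellet resuspended in RIPA) went to pS65-Ub ELISA. Signal was normalised per μg protein (BCA); mean ± SEM, n = 8.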

[3] = molecular target: Serine/threonine-protein kinase PINK1, mitochondrial (Homo sapiens) (UniProt Q9BXM7); experiment: Activation of human PINK1 in human HeLa cells overexpressing Parkin assessed as phosphorylation of ubiquitin at serine 65 at 50 uM and measured after 24 hr by Western blot analysis; format: cell-based; outline: as §1
Sequence of Serine/threonine-protein kinase PINK1, mitochondrial (Homo sapiens) (Q9BXM7 whole entry): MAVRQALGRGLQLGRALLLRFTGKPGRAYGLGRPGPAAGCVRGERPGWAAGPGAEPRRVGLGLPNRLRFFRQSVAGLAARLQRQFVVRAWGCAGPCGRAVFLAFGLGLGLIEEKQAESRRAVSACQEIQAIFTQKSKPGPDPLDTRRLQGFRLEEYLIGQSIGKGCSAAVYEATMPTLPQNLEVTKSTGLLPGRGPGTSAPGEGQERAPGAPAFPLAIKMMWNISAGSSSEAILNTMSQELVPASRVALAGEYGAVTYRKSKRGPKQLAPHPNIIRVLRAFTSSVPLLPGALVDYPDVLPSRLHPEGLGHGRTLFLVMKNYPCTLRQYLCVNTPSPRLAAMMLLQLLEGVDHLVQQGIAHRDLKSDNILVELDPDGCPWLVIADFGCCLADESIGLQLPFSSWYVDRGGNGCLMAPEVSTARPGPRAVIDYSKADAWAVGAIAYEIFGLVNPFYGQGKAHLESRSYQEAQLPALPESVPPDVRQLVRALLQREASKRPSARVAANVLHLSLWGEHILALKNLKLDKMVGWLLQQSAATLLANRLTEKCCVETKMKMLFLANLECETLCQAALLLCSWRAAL

[4] = molecular target: Serine/threonine-protein kinase PINK1, mitochondrial (Mus musculus) (UniProt Q99MQ3); experiment: Activation of mouse PINK1 in mouse astrocytes assessed ubiquitin serine 65 phosphorylation at 50 uM preincubated for 24 hrs followed by valinomycin treatment for 5 hrs by ELISA; format: cell-based; conditions: Astrocyte, time 29.0 hrs; outline: as §2
[5] = molecular target: T1, Serine/threonine-protein kinase Pink1, mitochondrial (Tribolium castaneum) (UniProt D6WMX4); experiment: Inhibition of recombinant Tribolium castaneum PINK1 using human Parkin as substrate assessed as substrate phosphorylation upto 100 uM
T1 sequence (whole entry): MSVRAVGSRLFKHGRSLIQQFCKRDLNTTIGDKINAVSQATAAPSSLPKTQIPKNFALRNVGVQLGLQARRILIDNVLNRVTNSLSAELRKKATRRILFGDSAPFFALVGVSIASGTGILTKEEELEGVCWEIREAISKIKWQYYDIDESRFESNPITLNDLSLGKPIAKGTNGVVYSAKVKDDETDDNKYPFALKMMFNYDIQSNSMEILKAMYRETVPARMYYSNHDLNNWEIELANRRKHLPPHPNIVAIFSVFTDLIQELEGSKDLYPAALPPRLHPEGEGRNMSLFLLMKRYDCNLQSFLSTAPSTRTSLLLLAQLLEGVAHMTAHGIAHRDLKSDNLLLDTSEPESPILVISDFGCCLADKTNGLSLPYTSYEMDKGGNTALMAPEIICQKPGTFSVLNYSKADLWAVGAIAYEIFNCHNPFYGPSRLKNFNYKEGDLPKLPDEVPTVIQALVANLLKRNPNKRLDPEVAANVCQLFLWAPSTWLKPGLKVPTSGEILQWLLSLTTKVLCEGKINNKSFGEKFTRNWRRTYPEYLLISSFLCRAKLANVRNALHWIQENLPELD

[6] = molecular target: T1, Serine/threonine-protein kinase Pink1, mitochondrial (Tribolium castaneum); experiment: Inhibition of recombinant Tribolium castaneum PINK1 using human ubiquitin as substrate assessed as substrate phosphorylation upto 100 uM
[7] = molecular target: Serine/threonine-protein kinase PINK1, mitochondrial (Homo sapiens) (UniProt Q9BXM7); experiment: Activation of human PINK1 in human HeLa cells overexpressing Parkin assessed as phosphorylation of ubiquitin at serine 65 at 10 uM and measured after 3 hr by Western blot analysis; format: cell-based; conditions: filed as activator
Outline: (§3)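 Parkin-transfected HeLa (DMEM, 10% FBS, 37 °C, 5% CO2) treated 3 h with 10 μM agent (CCCP control arm), with or without 24 h pre-treatment at 50 μM. Lysed in Tris pH 7.5 buffer with phosphatase/protease inhibitors, protein by Bradford, boiled in SDS buffer, immunoblotted for pUb Ser65, OPA1 (cleavage as depolarization read-out) and GAPDH loading control.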

HeLa [8] = experiment: Induction of mitochondrial membrane depolarization in human HeLa cells overexpressing Parkin assessed as OPA1 cleavage at 10 uM and measured after 3 hrs by Western blot analysis; format: functional, cell-based; outline: as §3
MEF [9] = experiment: Induction of mitophagy in wild-type PINK1 harboring mouse immortalized MEF cells overexpressing HA-tagged Parkin assessed as increase in mitophagy at 20 uM incubated for 16 hrs by flow cytometry analysis; format: functional, cell-based
Outline: (§4)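 Immortalized MEFs from littermate PINK1 WT or KO mito-QC embryos (mCherry-GFP-FIS1 reporter), overexpressing HA-Parkin; 2.5 × 10^5 cells seeded day before, treated 16 h. Trypsinized, fixed in 3.7% formaldehyde/200 mM HEPES pH 7.0, ≥2 × 10^4 cells acquired by flow cytometry; live cells gated, percent mitophagy from GFP/mCherry ratio using untreated-cell gate; n = 3; two-way ANOVA with Sidak test.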

MEF [10] = experiment: Induction of mitophagy in PINK1 knockout mouse immortalized MEF cells overexpressing HA-tagged Parkin assessed as increase in mitophagy at 20 uM incubated for 16 hrs by flow cytometry analysis; format: functional, cell-based; outline: as §4
[11] = molecular target: Serine/threonine-protein kinase PINK1, mitochondrial (Homo sapiens) (UniProt Q9BXM7); experiment: Activation of PINK1 in human HeLa cells transfected with Parkin assessed as increase in Parkin phosphorylation at serine 65 at 50 uM incubated for 1 hr by Western blot analysis; format: cell-based
Outline: (§5)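 HeLa cells transfected with Parkin were exposed to 50 μM compound for 1 h, with 10 μM CCCP for 3 h as a control. Cells were then lysed and immunoblotted for pSer65 Parkin, total Parkin, OPA1 and GAPDH (loading control). Untreated transfected and untransfected cells were included. Blots are representative of three repeat experiments.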

MEF [12] = experiment: Induction of mitophagy in PINK1 knockout mouse immortalized MEF cells overexpressing HA-tagged Parkin assessed as increase in mitophagy at 5 uM incubated for 16 hrs by flow cytometry analysis; format: functional, cell-based
Outline: (§6)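 Immortalised MEFs from PINK1 WT or KO mito-QC littermate embryos, overexpressing HA-Parkin, were treated for 16 h. Cells were trypsinised, fixed in 3.7% formaldehyde/200 mM HEPES pH 7.0 and analysed by flow cytometry (≥2 × 10^4 cells). Living cells were gated on scatter, and the untreated-condition gate was applied to all conditions. Percent cells undergoing mitophagy was taken from the GFP/mCherry ratio; n = 3, two-way ANOVA with Sidak test.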

HeLa [13] = experiment: Inhibition of CCCP-induced ubiquitin phosphorylation at serine 65 residue in human HeLa cells transfected with YFP-Parkin at 50 uM preincubated for 24 hrs followed by CCCP stimulation and measured after 1 hr hr by Hoechst 33258 staining based immunofluorescence analysis; format: cell-based; conditions: time 25.0 hrs
Outline: (§7)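 YFP-Parkin HeLa cells were pretreated with 50 μM compound for 24 h, then given 10 μM CCCP or niclosamide for 1 h. Cells were fixed in chilled 4% PFA, permeabilised with 0.1% Triton, blocked in BSA, then immunostained overnight at 4 °C for pSer65-Ub and TOM20 with Hoechst. YFP-Parkin was imaged by confocal microscopy (40× oil). pUb mitochondrial localisation was quantified from images.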

HeLa [14] = experiment: (§8) Induction of mitochondrial membrane depolarization in human HeLa cells transfected with YFP-Parkin assessed as prevention of CCCP induced mitochondrial membrane potential loss at 50 uM preincubated for 24 hrs followed by CCCP stimulation and measured after 1 hr by Hoechst 33258 staining based immunofluorescence analysis; format: functional, cell-based; conditions: time 25.0 hrs
Outline: (§9)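 Mitochondrial membrane potential was read in YFP-Parkin HeLa cells pretreated with 50 μM compound for 24 h, then given 10 μM niclosamide or CCCP for 1 h. Medium was replaced with 5 nM TMRM plus Hoechst for 30 min at 37 °C in the dark. After a PBS wash, live cells were imaged by confocal microscopy at 37 °C, 5% CO2.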

HeLa [15] = experiment: Induction of mitochondrial membrane depolarization in human HeLa cells overexpressing Parkin assessed as inhibition of niclosamide-induced OPA1 cleavage at 50 uM preincubated for 24 hrs followed by niclosamide stimulation and measured after 3 hrs by Western blot analysis; format: functional, cell-based; conditions: time 27.0 hrs
HeLa [16] = experiment: Induction of mitophagy in human HeLa cells transfected with YFP-Parkin assessed as effect on mitochondrial fragmentation at 50 uM incubated for 24 hrs by Hoechst 33258 staining based immunofluorescence analysis; format: functional, cell-based
Outline: (§10)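 YFP-Parkin-transfected HeLa cells were left untreated or exposed to 50 μM compound alone for 24 h. Cells were PFA-fixed, Triton-permeabilised and immunostained for pSer65-Ub and TOM20 with Hoechst. Confocal imaging assessed mitochondrial fragmentation, YFP-Parkin localisation and ubiquitin phosphorylation.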

HeLa [17] = experiment: Inhibition of niclosamide-induced ubiquitin phosphorylation at serine 65 residue in human HeLa cells transfected with YFP-Parkin at 50 uM preincubated for 24 hrs followed by niclosamide stimulation and measured after 1 hr hr by Western blot analysis; format: cell-based; conditions: time 25.0 hrs
Outline: (§11)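 YFP-Parkin-transfected HeLa cells were pretreated with 50 μM compound (24 h per legend, 23 h per methods), then given 10 μM CCCP or niclosamide for 1 h. Lysis used AP buffer (Tris pH 7.5, IGEPAL, protease/phosphatase inhibitors). Blots were on PVDF, milk-blocked, primary antibody overnight at 4 °C, HRP detection; probed for pUb, LC3B-I/-II and α-tubulin.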

MEF [18] = experiment: Induction of mitophagy in wild-type PINK1 harboring mouse immortalized MEF cells overexpressing HA-tagged Parkin assessed as increase in mitophagy at 5 uM incubated for 16 hrs by flow cytometry analysis; format: functional, cell-based; outline: as §6
HeLa [19] = experiment: Induction of mitophagy in human HeLa cells transfected with YFP-Parkin assessed as effect on Parkin localization at 50 uM incubated for 24 hrs by Hoechst 33258 staining based immunofluorescence analysis; format: functional, cell-based; outline: as §10
HeLa [20] = experiment: Inhibition of CCCP-induced ubiquitin phosphorylation at serine 65 residue in human HeLa cells transfected with YFP-Parkin at 50 uM preincubated for 24 hrs followed by CCCP stimulation and measured after 1 hr hr by Western blot analysis; format: cell-based; conditions: time 25.0 hrs; outline: as §11
HeLa [21] = experiment: Induction of mitochondrial membrane depolarization in human HeLa cells overexpressing Parkin assessed as inhibition of CCCP-induced OPA1 cleavage at 50 uM preincubated for 24 hrs followed by CCCP stimulation and measured after 3 hrs by Western blot analysis; format: functional, cell-based; conditions: time 27.0 hrs; outline: as §1
HeLa [22] = experiment: Inhibition of niclosamide-induced ubiquitin phosphorylation at serine 65 residue in human HeLa cells transfected with YFP-Parkin at 50 uM preincubated for 24 hrs followed by niclosamide stimulation and measured after 1 hr hr by Hoechst 33258 staining based immunofluorescence analysis; format: cell-based; conditions: time 25.0 hrs; outline: as §7
HeLa [23] = experiment: Induction of mitophagy in YFP-Parkin-transfected human HeLa cells assessed as effect on ubiquitin phosphorylation at 50 uM incubated for 24 hrs by Hoechst 33258 staining based immunofluorescence analysis; format: functional, cell-based; outline: as §10
HeLa [24] = experiment: as §8, with “niclosamide” for “CCCP”; format: functional, cell-based; conditions: time 25.0 hrs; outline: as §9
[25] = molecular target: Serine/threonine-protein kinase PINK1, mitochondrial (Homo sapiens) (UniProt Q9BXM7); experiment: Activation of PINK1 in human HeLa cells transfected with Parkin assessed as prevention of OPA1 cleavage at 50 uM incubated for 1 hr by Western blot analysis; format: cell-based; outline: as §5

For c1coc(CNc2ncnc3[nH]cnc23)c1, the inhibition (HeLa [1]) was “inactive”, the Activity [2] was “Active” and the Activity [3] was “inactive”. For the same compound, the Activity [4] was “inactive”.

With O=P(O)(O)OP(=O)(O)OP(=O)(O)OC[C@H]1O[C@@H](n2cnc3c(NCc4ccccc4)ncnc32)[C@H](O)[C@@H]1O the inhibition [5] was “inactive” and the inhibition [6] was “inactive”.

N#CC(C#N)=NNc1cccc(Cl)c1 was tested, and the Activity [7] was “Active”, the Activity (HeLa [8]) was “Active” and the Activity (MEF [9]) was “Active”. The Activity (MEF [10]) was “inactive”.

In the case of CC(C)(C)CNc1ncnc2[nH]cnc12, the Activity [11] was “inactive”.

With Oc1ccc(CCNc2ncnc3[nH]cnc23)cc1 the Activity [11] was “inactive”.

In the case of O=C(Nc1ccc([N+](=O)[O-])cc1Cl)c1cc(Cl)ccc1O, the Activity [7] was “Active” and the Activity (HeLa [8]) was “Active”.

For c1ccc(CNc2ncnc3[nH]cnc23)cc1, the Activity [11] was “inactive”.

OC[C@H]1O[C@@H](n2cnc3c(NCc4ccco4)ncnc32)[C@H](O)[C@@H]1O was tested, and the Activity (MEF [12]) was “inactive”, the inhibition (HeLa [13]) was “Active” and the Activity (HeLa [14]) was “inactive”. The inhibition (HeLa [15]) was “inactive”, the Activity (HeLa [16]) was “inactive” and the inhibition (HeLa [1]) was “Active”. The inhibition (HeLa [17]) was “Active”, the Activity (MEF [18]) was “Active” and the inhibition [5] was “inactive”. The Activity (HeLa [19]) was “inactive”, the inhibition (HeLa [20]) was “Active” and the Activity [3] was “inactive”. The inhibition (HeLa [21]) was “inactive”, the inhibition [6] was “inactive” and the inhibition (HeLa [22]) was “Active”. The Activity (HeLa [23]) was “inactive” and the Activity (HeLa [24]) was “inactive”.

With CC(C)(C)CNc1ncnc2c1ncn2[C@@H]1O[C@H](CO)[C@@H](O)[C@H]1O the Activity [11] was “inactive” and the Activity [25] was “inactive”.
